Assay results published in ChEMBL document CHEMBL2176874, “1-(sulfonyl)-5-(arylsulfonyl)indoline as activators of the tumor cell specific M2 isoform of pyruvate kinase” (Bioorg Med Chem Lett, 2012).
Active and inactive are the calls of the source. No cut-off for these calls is given here.

Legend:
[1] = biological target: Pyruvate kinase PKM (Homo sapiens) (UniProt P14618); test: Activation of human pyruvate kinase M2 using phosphoenolpyruvate as substrate by kinaseGlo assay relative to control
Method in brief: (§1)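 Cell-free enzymatic pyruvate kinase activity assay. Maximal activation is expressed as the percentage rise in enzyme activity above basal level, with 0% set as enzyme activity without compound.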

[2] = biological target: Pyruvate kinase PKM (Homo sapiens) (UniProt P14618); test: Activation of human pyruvate kinase M2 using phosphoenolpyruvate as substrate assessed as concentration required for 50% activation by kinaseGlo assay
[3] = Half life in human liver microsomes at 1 uM by LC-MS/MS analysis
[4] = Apparent permeability from apical to basal side of human Caco2 cells at 10 uM after 90 mins by LC-MS/MS analysis; conditions: Caco-2
[5] = Apparent permeability from basal to apical side of human Caco2 cells at 10 uM after 90 mins by LC-MS/MS analysis; conditions: Caco-2
hERG (KCNH2) = hERG (KCNH2) (Homo sapiens, UniProt Q12809); test: Inhibition of human ERG expressed in CHO cells at 1 uM measured up to 3 mins by whole cell patch clamp assay; type: cell-based; conditions: CHO cells expressing human ERG
hERG (KCNH2), sequence (Q12809 whole entry): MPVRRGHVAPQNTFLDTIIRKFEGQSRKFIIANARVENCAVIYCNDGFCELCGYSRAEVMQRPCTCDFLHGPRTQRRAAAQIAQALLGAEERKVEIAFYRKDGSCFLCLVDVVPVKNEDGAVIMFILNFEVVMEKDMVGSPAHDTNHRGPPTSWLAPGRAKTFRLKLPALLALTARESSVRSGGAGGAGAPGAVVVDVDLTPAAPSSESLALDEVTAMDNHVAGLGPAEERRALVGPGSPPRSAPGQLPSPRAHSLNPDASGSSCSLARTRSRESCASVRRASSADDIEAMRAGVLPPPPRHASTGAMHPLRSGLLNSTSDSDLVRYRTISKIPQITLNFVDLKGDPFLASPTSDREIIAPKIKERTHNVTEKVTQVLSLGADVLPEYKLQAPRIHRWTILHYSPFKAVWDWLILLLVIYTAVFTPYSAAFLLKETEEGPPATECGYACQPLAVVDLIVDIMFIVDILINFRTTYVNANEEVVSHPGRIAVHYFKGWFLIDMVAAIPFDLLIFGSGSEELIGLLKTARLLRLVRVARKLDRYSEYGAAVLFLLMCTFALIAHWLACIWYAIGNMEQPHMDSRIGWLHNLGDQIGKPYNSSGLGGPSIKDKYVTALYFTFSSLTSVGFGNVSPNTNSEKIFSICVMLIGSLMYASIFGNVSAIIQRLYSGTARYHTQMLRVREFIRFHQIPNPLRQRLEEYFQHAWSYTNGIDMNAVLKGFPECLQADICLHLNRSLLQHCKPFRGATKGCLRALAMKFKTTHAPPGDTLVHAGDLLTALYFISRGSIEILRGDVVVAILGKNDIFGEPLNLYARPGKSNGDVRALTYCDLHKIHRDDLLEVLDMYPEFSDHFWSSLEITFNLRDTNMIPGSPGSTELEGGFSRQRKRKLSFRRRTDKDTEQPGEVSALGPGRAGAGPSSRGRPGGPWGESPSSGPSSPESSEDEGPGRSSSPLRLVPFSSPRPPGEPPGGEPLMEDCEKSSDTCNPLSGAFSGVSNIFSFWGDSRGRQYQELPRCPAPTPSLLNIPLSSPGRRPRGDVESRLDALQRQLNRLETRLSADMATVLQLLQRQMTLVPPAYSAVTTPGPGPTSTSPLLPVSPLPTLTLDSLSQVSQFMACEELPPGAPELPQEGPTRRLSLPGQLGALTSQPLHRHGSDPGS

[6] = Serum protein binding in human at 1 uM after 5 hrs by LC-MS/MS analysis; type: ADME, cell-free; conditions: read-out: PB (converted)
[7] = Efflux ratio of apparent permeability from basal to apical to apical to basal side of human Caco2 cells at 10 uM after 90 mins by LC-MS/MS analysis; conditions: Caco-2
[8] = biological target: Pyruvate kinase PKLR (Homo sapiens) (UniProt P30613); test: Activation of human pyruvate kinase R using phosphoenolpyruvate as substrate assessed as concentration required for 50% activation by kinaseGlo assay
Pyruvate kinase PKLR (Homo sapiens), sequence (P30613 whole entry, looked up): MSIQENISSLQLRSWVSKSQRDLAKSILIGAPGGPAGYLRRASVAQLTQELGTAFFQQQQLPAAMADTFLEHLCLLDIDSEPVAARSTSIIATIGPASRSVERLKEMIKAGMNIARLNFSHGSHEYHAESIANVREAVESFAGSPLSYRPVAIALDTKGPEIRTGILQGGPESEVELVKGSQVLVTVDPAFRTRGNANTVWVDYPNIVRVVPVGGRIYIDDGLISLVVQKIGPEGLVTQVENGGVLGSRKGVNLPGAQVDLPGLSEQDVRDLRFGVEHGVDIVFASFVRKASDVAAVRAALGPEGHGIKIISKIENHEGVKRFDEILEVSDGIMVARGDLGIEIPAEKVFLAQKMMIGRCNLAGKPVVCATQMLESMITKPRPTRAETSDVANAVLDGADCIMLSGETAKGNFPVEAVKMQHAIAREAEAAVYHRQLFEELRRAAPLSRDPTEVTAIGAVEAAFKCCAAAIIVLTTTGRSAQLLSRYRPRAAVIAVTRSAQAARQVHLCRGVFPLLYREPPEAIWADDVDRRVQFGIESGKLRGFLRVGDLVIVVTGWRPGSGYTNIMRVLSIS

[9] = biological target: Pyruvate kinase PKLR (Homo sapiens) (UniProt P30613); test: Activation of human pyruvate kinase L using phosphoenolpyruvate as substrate by kinaseGlo assay relative to control; method in brief: as §1
[10] = biological target: Pyruvate kinase PKM (Homo sapiens) (UniProt P14618); test: Activation of human pyruvate kinase M1 using phosphoenolpyruvate as substrate by kinaseGlo assay relative to control; method in brief: as §1
[11] = biological target: Pyruvate kinase PKM (Homo sapiens) (UniProt P14618); test: Activation of human pyruvate kinase M1 using phosphoenolpyruvate as substrate by kinaseGlo assay
[12] = biological target: Pyruvate kinase PKLR (Homo sapiens) (UniProt P30613); test: Activation of human pyruvate kinase R using phosphoenolpyruvate as substrate by kinaseGlo assay relative to control; method in brief: as §1
[13] = biological target: Pyruvate kinase PKLR (Homo sapiens) (UniProt P30613); test: Activation of human pyruvate kinase L using phosphoenolpyruvate as substrate assessed as concentration required for 50% activation by kinaseGlo assay

Pyruvate kinase PKM (Homo sapiens), sequence (P14618 2-531 limits assumed): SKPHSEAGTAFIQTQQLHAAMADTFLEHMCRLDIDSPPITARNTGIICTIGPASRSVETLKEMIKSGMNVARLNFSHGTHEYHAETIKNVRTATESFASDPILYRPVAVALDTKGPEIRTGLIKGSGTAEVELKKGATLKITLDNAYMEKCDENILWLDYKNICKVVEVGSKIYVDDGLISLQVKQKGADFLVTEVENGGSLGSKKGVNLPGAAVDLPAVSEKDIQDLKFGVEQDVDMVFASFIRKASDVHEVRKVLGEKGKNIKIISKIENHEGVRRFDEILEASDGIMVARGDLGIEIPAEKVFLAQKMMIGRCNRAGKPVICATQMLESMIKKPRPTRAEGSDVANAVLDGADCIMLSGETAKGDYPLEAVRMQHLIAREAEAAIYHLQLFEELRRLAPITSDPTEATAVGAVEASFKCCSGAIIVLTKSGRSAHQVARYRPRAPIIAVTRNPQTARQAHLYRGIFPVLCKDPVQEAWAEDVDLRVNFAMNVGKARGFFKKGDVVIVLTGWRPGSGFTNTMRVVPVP

| Structure (SMILES) | max activation [1] | Activity [2] | also measured |
| --- | --- | --- | --- |
| COc1cccc(S(=O)(=O)N2c3ccc(S(=O)(=O)c4ccc5c(c4)OCCO5)cc3CC2C)c1 (racemic) | 119% | 0.8 µM | – |
| CCN(c1ccc(S(=O)(=O)c2ccc3c(c2)OCCO3)cc1)S(C)(=O)=O | 100% | 41 µM | – |
| CCN(c1ccc(S(=O)(=O)c2ccc3c(c2)OCCO3)c(C)c1)S(C)(=O)=O | 160% | 2.7 µM | – |
| CCS(=O)(=O)N1CCc2cc(C(=O)CSc3ccc4c(c3)OCCCO4)ccc21 | 149% | 0.51 µM | half-life at 1 µM ([3]; liver microsomes): 1.4 min |
| CC1Cc2cc(S(=O)(=O)c3ccc4c(c3)OCCO4)ccc2N1S(=O)(=O)c1ccccc1 (racemic) | 134% | 0.6 µM | – |
| CCS(=O)(=O)N1CCc2cc(C(=O)CSc3ccc(F)cc3F)ccc21 | 171% | 4.1 µM | – |
| CC1Cc2cc(S(=O)(=O)c3ccc4c(c3)OCCO4)ccc2N1S(=O)(=O)c1ccc(F)cc1 (racemic) | 159% | 0.6 µM | – |
| CC1Cc2cc(C(=O)CSc3ccc4c(c3)OCCO4)ccc2N1S(C)(=O)=O (racemic) | 164% | 0.55 µM | half-life at 1 µM ([3]; liver microsomes): 3.4 min |
| CS(=O)(=O)n1ccc2cc(S(=O)(=O)c3ccc4c(c3)OCCO4)ccc21 | 98% | 0.023 µM | – |
| CC1Cc2cc(C(=O)c3ccc4c(c3)OCCO4)ccc2N1S(C)(=O)=O (racemic) | – | inactive | – |
| O=S(=O)(c1ccc2c(c1)CCN2S(=O)(=O)c1cccc(F)c1)c1ccc2c(c1)OCCO2 | 87% | 0.03 µM | – |
| CC1Cc2cc(S(=O)(=O)c3ccc4c(c3)OCCO4)ccc2N1S(=O)(=O)c1c(F)cccc1F (racemic) | 168% | 0.5 µM | – |
| CC1Cc2cc(S(=O)(=O)c3ccc4c(c3)OCCO4)ccc2N1S(=O)(=O)Cc1ccccc1 (racemic) | 111% | 1.6 µM | – |
| CCS(=O)(=O)N1CCc2cc(C(=O)CSc3cccc(OC)c3)ccc21 | 110% | 2.4 µM | – |
| CC1Cc2cc(S(=O)(=O)Nc3ccc4c(c3)OCCO4)ccc2N1S(C)(=O)=O (racemic) | 25.5% | 51 µM | – |
| CS(=O)(=O)Nc1ccc(C(=O)CSc2ccc3c(c2)OCCO3)cc1 | 140% | 2.5 µM | half-life at 1 µM ([3]; microsomes): 3.3 min |
| CS(=O)(=O)N1CCc2c1cc(F)c(S(=O)(=O)c1ccc3c(c1)OCCO3)c2F | 78% | 0.079 µM | – |
| O=P(O)(O)OC[C@H]1O[C@@](O)(COP(=O)(O)O)[C@@H](O)[C@@H]1O | 148% | 0.08 µM | – |
| CS(=O)(=O)N1CCCc2cc(C(=O)CSc3ccc4c(c3)OCCO4)ccc21 | 107% | 1.3 µM | – |
| CC1Cc2cc(NS(=O)(=O)c3ccc4c(c3)OCCO4)ccc2N1S(C)(=O)=O (racemic) | 32.5% | > 100 µM | – |
| O=S(=O)(c1ccc2c(c1)CCN2S(=O)(=O)c1ccccc1)c1ccc2c(c1)OCCO2 | 122% | 0.093 µM | – |

Second part, led by results:

| max activation [1] | Activity [2] | Structure (SMILES) | also measured |
| --- | --- | --- | --- |
| 194% | 2.8 µM | CC(C)N(c1ccc(S(=O)(=O)c2ccc3c(c2)OCCO3)cc1)S(C)(=O)=O | – |
| 89% | 0.027 µM | CCS(=O)(=O)N1CCc2cc(S(=O)(=O)c3ccc4c(c3)OCCO4)ccc21 | – |
| 154% | 2.72 µM | Cc1cn(S(C)(=O)=O)c2ccc(S(=O)(=O)c3ccc4c(c3)OCCO4)cc12 | – |
| 152% | 2.3 µM | CS(=O)(=O)N1CCCc2cc(S(=O)(=O)c3ccc4c(c3)OCCO4)ccc21 | – |
| 125% | 0.017 µM | CS(=O)(=O)N1Cc2ccc(S(=O)(=O)c3ccc4c(c3)OCCO4)cc2C1 | half-life at 1 µM ([3]; liver microsomes): > 45 min; Papp A→B at 1.5 h, 10 µM [4]: 30.4 ×10⁻⁶ cm/s; Papp B→A at 1.5 h, 10 µM [5]: 32.4 ×10⁻⁶ cm/s; inhibition at 0.05 h, 1 µM (hERG (KCNH2)): 7.3%; fraction unbound at 5 h, 1 µM [6]: 0.091; efflux ratio at 1.5 h, 10 µM [7]: 1.06 |
| 140% | 0.061 µM | O=S(=O)(c1ccc2c(c1)CN(S(=O)(=O)c1ccccc1)C2)c1ccc2c(c1)OCCO2 | – |
| 35% | 0.02 µM | CCS(=O)(=O)N1Cc2ccc(S(=O)(=O)c3ccc4c(c3)OCCO4)cc2C1 | – |
| 148% | 2 µM | CC1Cc2cc(S(=O)(=O)c3ccc4c(c3)OCCO4)ccc2N1S(C)(=O)=O (racemic) | half-life at 1 µM ([3]; liver microsomes): 31.5 min; Papp A→B at 1.5 h, 10 µM [4]: 20.4 ×10⁻⁶ cm/s; Papp B→A at 1.5 h, 10 µM [5]: 12.1 ×10⁻⁶ cm/s; fraction unbound at 5 h, 1 µM [6]: 0.075; efflux ratio at 1.5 h, 10 µM [7]: 0.59 |
| 106% | 0.045 µM | CS(=O)(=O)N1CCc2cc(S(=O)(=O)c3ccc4c(c3)OCCO4)ccc21 | half-life at 1 µM ([3]; microsomes): 26 min; Activity [8]: > 100 µM; max activation [9]: 33%; max activation [10]: inactive; Activity [11]: inactive; Papp A→B at 1.5 h, 10 µM [4]: 37.5 ×10⁻⁶ cm/s; Papp B→A at 1.5 h, 10 µM [5]: 43 ×10⁻⁶ cm/s; max activation [12]: 34%; inhibition at 0.05 h, 1 µM (hERG (KCNH2)): 9%; Activity [13]: > 100 µM; fraction unbound at 5 h, 1 µM [6]: 0.059; efflux ratio at 1.5 h, 10 µM [7]: 1.14 |
| 91.5% | 0.189 µM | CC(C)CS(=O)(=O)N1Cc2ccc(S(=O)(=O)c3ccc4c(c3)OCCO4)cc2C1 | – |
| 105% | 0.017 µM | O=S(=O)(c1ccc2c(c1)CCN2S(=O)(=O)C1CC1)c1ccc2c(c1)OCCO2 | – |
